Test results from ChEMBL document CHEMBL4689842, “EUbOPEN Chemogenomics Library wave 1” (2021).

Tested on: HEK-293T
Assay: Multiplex assay against HEK293T;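 on Population Tubulin-Different-Phenotype (%): share of the cells with healthy nuclei that show this phenotype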
Format: toxicity, cell-based
Details: human
Summary of the method: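 Per cents of healthy-nucleus cells form the tubulin, mitochondrial-mass and membrane-permeability phenotype values. Live cells were stained at seeding with Hoechst33342, BioTracker Green Microtubule Cytoskeleton Dye, MitoTracker Red and Annexin V Alexa Fluor 680. After compound addition they were imaged on a CQ1 microscope at 37°C and 5% CO2, and CellPathfinder machine-learning gating split them into Hoechst high-intensity objects or normal cells, normal cells into healthy, pyknosed or fragmented nuclei, and pyknosed cells into mitotic or apoptotic.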

[1] = 12 h, 1 µM, compound concentration 1 uM, replicate 1
[2] = 12 h, 1 µM, compound concentration 1 uM, replicate 2
[3] = 12 h, 10 µM, compound concentration 10 uM, replicate 1
[4] = 12 h, 10 µM, compound concentration 10 uM, replicate 2
[5] = 24 h, 1 µM, compound concentration 1 uM, replicate 1
[6] = 24 h, 1 µM, compound concentration 1 uM, replicate 2
[7] = 24 h, 10 µM, compound concentration 10 uM, replicate 1
[8] = 24 h, 10 µM, compound concentration 10 uM, replicate 2
[9] = 48 h, 1 µM, compound concentration 1 uM, replicate 1
[10] = 48 h, 1 µM, compound concentration 1 uM, replicate 2
[11] = 48 h, 10 µM, compound concentration 10 uM, replicate 1
[12] = 48 h, 10 µM, compound concentration 10 uM, replicate 2

## Cl.O=C(O)c1cc(-c2ccc(C3CCNCC3)cc2)c2ccc(-c3ccc(C(F)(F)F)cc3)cc2c1
[1]
  Population Apoptotic (%): 43%
  Population Fragmented Nuclei (%): 17%
  Population Healthy Nuclei (%): 21%
  Population Hoechst High Intensity Objects (%): 19%
  Population Membrane Permeable-Phenotype (%): 0%
  Population Mitochondria Different-Phenotype (%): 76%
  Population Mitotic Cells (%): 56%
  Population Normal (%): 80%
  Population Pyknosed Nuclei (%): 61%
  Population Tubulin-Different-Phenotype (%): 36%
  Total Cell Count: 147
[2]
  Population Apoptotic (%): 6%
  Population Fragmented Nuclei (%): 8%
  Population Healthy Nuclei (%): 38%
  Population Hoechst High Intensity Objects (%): 6%
  Population Membrane Permeable-Phenotype (%): 7%
  Population Mitochondria Different-Phenotype (%): 9%
  Population Mitotic Cells (%): 93%
  Population Normal (%): 93%
  Population Pyknosed Nuclei (%): 52%
  Population Tubulin-Different-Phenotype (%): 4%
  Total Cell Count: 178
[3]
  Population Apoptotic (%): 62%
  Population Fragmented Nuclei (%): 16%
  Population Healthy Nuclei (%): 20%
  Population Hoechst High Intensity Objects (%): 10%
  Population Membrane Permeable-Phenotype (%): 3%
  Population Mitochondria Different-Phenotype (%): 80%
  Population Mitotic Cells (%): 37%
  Population Normal (%): 89%
  Population Pyknosed Nuclei (%): 62%
  Population Tubulin-Different-Phenotype (%): 49%
  Total Cell Count: 305
[4]
  Population Apoptotic (%): 64%
  Population Fragmented Nuclei (%): 8%
  Population Healthy Nuclei (%): 16%
  Population Hoechst High Intensity Objects (%): 16%
  Population Membrane Permeable-Phenotype (%): 20%
  Population Mitochondria Different-Phenotype (%): 66%
  Population Mitotic Cells (%): 35%
  Population Normal (%): 83%
  Population Pyknosed Nuclei (%): 75%
  Population Tubulin-Different-Phenotype (%): 66%
  Total Cell Count: 111
[5]
  Population Apoptotic (%): 43%
  Population Fragmented Nuclei (%): 14%
  Population Healthy Nuclei (%): 33%
  Population Hoechst High Intensity Objects (%): 22%
  Population Membrane Permeable-Phenotype (%): 2%
  Population Mitochondria Different-Phenotype (%): 59%
  Population Mitotic Cells (%): 56%
  Population Normal (%): 77%
  Population Pyknosed Nuclei (%): 51%
  Population Tubulin-Different-Phenotype (%): 28%
  Total Cell Count: 160
[6]
  Population Apoptotic (%): 9%
  Population Fragmented Nuclei (%): 8%
  Population Healthy Nuclei (%): 72%
  Population Hoechst High Intensity Objects (%): 4%
  Population Membrane Permeable-Phenotype (%): 4%
  Population Mitochondria Different-Phenotype (%): 11%
  Population Mitotic Cells (%): 90%
  Population Normal (%): 95%
  Population Pyknosed Nuclei (%): 19%
  Population Tubulin-Different-Phenotype (%): 9%
  Total Cell Count: 236
[7]
  Population Apoptotic (%): 66%
  Population Fragmented Nuclei (%): 20%
  Population Healthy Nuclei (%): 18%
  Population Hoechst High Intensity Objects (%): 16%
  Population Membrane Permeable-Phenotype (%): 4%
  Population Mitochondria Different-Phenotype (%): 78%
  Population Mitotic Cells (%): 34%
  Population Normal (%): 83%
  Population Pyknosed Nuclei (%): 60%
  Population Tubulin-Different-Phenotype (%): 57%
  Total Cell Count: 297
[8]
  Population Apoptotic (%): 60%
  Population Fragmented Nuclei (%): 11%
  Population Healthy Nuclei (%): 16%
  Population Hoechst High Intensity Objects (%): 28%
  Population Membrane Permeable-Phenotype (%): 0%
  Population Mitochondria Different-Phenotype (%): 61%
  Population Mitotic Cells (%): 39%
  Population Normal (%): 71%
  Population Pyknosed Nuclei (%): 72%
  Population Tubulin-Different-Phenotype (%): 76%
  Total Cell Count: 112
[9]
  Population Apoptotic (%): 38%
  Population Fragmented Nuclei (%): 25%
  Population Healthy Nuclei (%): 27%
  Population Hoechst High Intensity Objects (%): 21%
  Population Membrane Permeable-Phenotype (%): 2%
  Population Mitochondria Different-Phenotype (%): 25%
  Population Mitotic Cells (%): 61%
  Population Normal (%): 78%
  Population Pyknosed Nuclei (%): 47%
  Population Tubulin-Different-Phenotype (%): 19%
  Total Cell Count: 166
[10]
  Population Apoptotic (%): 8%
  Population Fragmented Nuclei (%): 4%
  Population Healthy Nuclei (%): 82%
  Population Hoechst High Intensity Objects (%): 2%
  Population Membrane Permeable-Phenotype (%): 4%
  Population Mitochondria Different-Phenotype (%): 1%
  Population Mitotic Cells (%): 92%
  Population Normal (%): 97%
  Population Pyknosed Nuclei (%): 13%
  Population Tubulin-Different-Phenotype (%): 9%
  Total Cell Count: 390
[11]
  Population Apoptotic (%): 60%
  Population Fragmented Nuclei (%): 34%
  Population Healthy Nuclei (%): 7%
  Population Hoechst High Intensity Objects (%): 21%
  Population Membrane Permeable-Phenotype (%): 0%
  Population Mitochondria Different-Phenotype (%): 89%
  Population Mitotic Cells (%): 39%
  Population Normal (%): 78%
  Population Pyknosed Nuclei (%): 58%
  Population Tubulin-Different-Phenotype (%): 78%
  Total Cell Count: 314
[12]
  Population Apoptotic (%): 40%
  Population Fragmented Nuclei (%): 13%
  Population Healthy Nuclei (%): 23%
  Population Hoechst High Intensity Objects (%): 27%
  Population Membrane Permeable-Phenotype (%): 20%
  Population Mitochondria Different-Phenotype (%): 30%
  Population Mitotic Cells (%): 59%
  Population Normal (%): 72%
  Population Pyknosed Nuclei (%): 62%
  Population Tubulin-Different-Phenotype (%): 95%
  Total Cell Count: 119
